Reference: article PMC2755653 (Journal of pharmaceutical sciences, 2009)

Assays:
[1] = Cell-free equilibrium dialysis with Pluronic P85; assay type: physicochemical; settings: for time to equilibrium: equilibrium dialysis, MWCO 50,000 membrane, 37°C
Summary of the method: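 Two-chamber dialysis across a 50,000 Da MWCO membrane at 37°C, stirred, in pH 7.4 HEPES/bicarbonate buffer. Radiolabeled test compound was in the donor and buffer in the receiver. Below CMC, P85 was on both sides. For micellar levels, the receiver held 0.025% w/w and the donor target plus 0.005% w/w. Free fraction was receiver/donor concentration; a transfer-rate model was fitted.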

P-gp = P-gp (Homo sapiens, UniProt P08183); experiment: Cellular accumulation of radiolabeled drug in MDCKII-MDR1 cell monolayers; assay type: cell-based; settings: for change in cellular accumulation at Pluronic P85 concentrations above the CMC / increase in cellular accumulation compared to control / change in cellular accumulation with Pluronic P85 up to the CMC / cellular accumulation at 0.5% w/w P85 versus control without P85: MDR1 cells; for (WT/MDR1) accumulation ratio: nelfinavir
Sequence of P-gp (P08183 whole entry): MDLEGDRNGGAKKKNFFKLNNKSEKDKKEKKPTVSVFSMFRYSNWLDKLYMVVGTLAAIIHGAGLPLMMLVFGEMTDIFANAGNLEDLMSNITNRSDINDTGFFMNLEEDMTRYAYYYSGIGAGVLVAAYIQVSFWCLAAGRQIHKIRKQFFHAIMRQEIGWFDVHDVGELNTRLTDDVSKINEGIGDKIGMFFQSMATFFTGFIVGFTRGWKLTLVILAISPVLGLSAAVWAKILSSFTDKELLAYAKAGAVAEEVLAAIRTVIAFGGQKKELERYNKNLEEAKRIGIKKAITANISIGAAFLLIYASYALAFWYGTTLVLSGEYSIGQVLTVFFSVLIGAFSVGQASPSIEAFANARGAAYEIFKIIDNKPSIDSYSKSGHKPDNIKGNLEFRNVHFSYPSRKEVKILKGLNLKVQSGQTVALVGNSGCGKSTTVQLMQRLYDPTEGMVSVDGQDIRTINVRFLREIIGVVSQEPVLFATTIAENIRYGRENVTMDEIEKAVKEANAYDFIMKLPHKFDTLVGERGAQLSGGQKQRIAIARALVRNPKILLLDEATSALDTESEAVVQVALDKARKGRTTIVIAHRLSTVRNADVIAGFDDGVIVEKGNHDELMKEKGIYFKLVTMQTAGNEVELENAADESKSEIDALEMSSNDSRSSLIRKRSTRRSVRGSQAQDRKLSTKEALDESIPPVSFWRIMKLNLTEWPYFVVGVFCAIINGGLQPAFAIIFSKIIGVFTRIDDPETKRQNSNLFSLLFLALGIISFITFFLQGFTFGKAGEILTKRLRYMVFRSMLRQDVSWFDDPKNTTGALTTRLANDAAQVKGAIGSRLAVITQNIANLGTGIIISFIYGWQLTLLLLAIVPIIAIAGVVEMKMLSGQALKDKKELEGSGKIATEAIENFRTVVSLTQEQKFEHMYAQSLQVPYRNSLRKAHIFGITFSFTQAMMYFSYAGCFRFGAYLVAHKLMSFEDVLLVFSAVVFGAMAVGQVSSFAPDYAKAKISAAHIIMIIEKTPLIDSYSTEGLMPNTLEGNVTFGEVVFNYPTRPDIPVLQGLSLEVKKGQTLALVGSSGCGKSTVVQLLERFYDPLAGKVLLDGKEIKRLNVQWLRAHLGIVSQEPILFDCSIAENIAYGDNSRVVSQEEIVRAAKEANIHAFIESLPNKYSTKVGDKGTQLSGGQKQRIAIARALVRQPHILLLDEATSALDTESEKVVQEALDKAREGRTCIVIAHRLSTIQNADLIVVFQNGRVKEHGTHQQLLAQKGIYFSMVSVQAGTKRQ

MDCKII-WT cells = experiment: Cellular accumulation of radiolabeled drug in MDCKII-WT cell monolayers; assay type: cell-based, canine; settings: for increase in cellular accumulation compared to control: 0.03% w/w Pluronic P85 (CMC)
[2] = cited from earlier work
[3] = at the CMC of Pluronic P85 (0.03% w/w; printed 0.035% w/w for nelfinavir)

Structure (SMILES) | equilibrium free fraction ([1]; 0.1% w/w Pluronic P85) | equilibrium free fraction ([1]; absence of Pluronic P85) | time to equilibrium [1] | change in cellular accumulation at Pluronic P85 concentrations above the CMC (P-gp) | change in cellular accumulation at Pluronic P85 concentrations above the CMC (MDCKII-WT cells) | increase in cellular accumulation compared to control (MDCKII-WT cells) [fold] | equilibrium free fraction ([1]; 0.5% w/w Pluronic P85) | equilibrium free fraction [1, 3] | change in cellular accumulation with Pluronic P85 up to the CMC (P-gp) | change in cellular accumulation with Pluronic P85 up to the CMC (MDCKII-WT cells) | drug free ([1]; 0.5% w/w Pluronic P85) [%] | cellular accumulation at 0.5% w/w P85 versus control without P85 (P-gp) | cellular accumulation at 0.5% w/w P85 versus control without P85 (MDCKII-WT cells) | further results
OC[C@@H](O)[C@@H](O)[C@H](O)[C@H](O)CO [mannitol] | 0.968 ± 0.04 | 0.994 ± 0.06 | ~ 15 hrs | no effect | no effect |  |  |  |  |  |  |  |  | 
CC[C@]1(O)C[C@@H]2CN(CCc3c([nH]c4ccccc34)[C@@](C(=O)OC)(c3cc4c(cc3OC)N(C)[C@H]3[C@@](O)(C(=O)OC)[C@H](OC(C)=O)[C@]5(CC)C=CCN6CC[C@]43[C@@H]65)C2)C1 [vinblastine] |  |  |  | significant only at 0.5% w/w | significant only at 0.5% w/w | 3 |  |  |  |  |  |  |  | increase in cellular accumulation compared to control (P-gp; 0.05% w/w Pluronic P85 (maximum)): 21 fold; increase in cellular accumulation compared to control (P-gp; 0.5% w/w Pluronic P85): 10 fold; log P [2]: 1.89
COc1cc2c(cc1OC)CN(CCc1ccc(NC(=O)c3cccc4c(=O)c5cccc(OC)c5[nH]c34)cc1)CC2 [GF120918] |  |  |  |  |  |  |  |  |  |  |  |  |  | increase in nelfinavir accumulation compared to control (MDCKII-WT cells; highest concentration of GF120918 used): 5 fold; Emax (maximal effect on nelfinavir accumulation) (MDCKII-WT cells; sigmoid Emax model, mean ± SE): 4.76 ± 0.2 DPM normalized to stock / mg protein
Nc1nc(NC2CC2)c2ncn([C@H]3C=C[C@@H](CO)C3)c2n1 [abacavir] |  | 1.057 ± 0.212 | ~ 20 hrs | significant decline | significant decline |  | 0.871 ± 0.095 | 0.984 ± 0.083 | significant increase | no significant increase |  |  |  | drug associated with the micelles ([1]; 0.5% w/w Pluronic P85): roughly 10%
CC(C)(C)NC(=O)[C@@H]1C[C@@H]2CCCC[C@@H]2CN1C[C@@H](O)[C@H](Cc1ccccc1)NC(=O)[C@H](CC(N)=O)NC(=O)c1ccc2ccccc2n1 [saquinavir] |  | 0.827 ± 0.114 |  | decline in accumulation | decline in accumulation |  | 0.068 ± 0.007 | 0.744 ± 0.031 | significant increase in accumulation | significant increase in accumulation | 7 | not significantly different | not significantly different | 
Cc1c(O)cccc1C(=O)N[C@@H](CSc1ccccc1)[C@H](O)CN1C[C@H]2CCCC[C@H]2C[C@H]1C(=O)NC(C)(C)C [nelfinavir] | 0.194 ± 0.02 | 0.953 ± 0.109 | ~ 50 hrs | decreased significantly | decreased significantly | 1.3 |  | 0.941 ± 0.045 | increased significantly | no statistically significant enhancement | 5 | not statistically different | significantly lower than WT control | drug free ([1]; 0.1% w/w Pluronic P85): 20%; increase in cellular accumulation compared to control (P-gp; 0.03% w/w Pluronic P85): 6 fold; (WT/MDR1) accumulation ratio (P-gp; 0.03% w/w P85): 1.4; (WT/MDR1) accumulation ratio (P-gp; 0.5% w/w P85 (highest dose)): 1.23; (WT/MDR1) accumulation ratio (P-gp; absence of P85, 3 h accumulation): 6
